Series [1] concerns MV4-11. The series is described as follows: Antitumor activity against human MV4-11 cells xenografted in sc dosed C57BL/6 mouse assessed as reduction in tumor growth at => MTD. Format: functional, organism-based.
Series [2] concerns the target T1, Histone-lysine N-methyltransferase, H3 lysine-79 specific (Homo sapiens, UniProt Q8TEK3). Put plainly: Inhibition of 0.05 nM DOT1L (2 to 416 residues) (unknown origin) using biotinylated nucleosome as substrate and [3H]SAM as co-factor preincubated for 30 mins followed by substrate and cofactor addition and measured after 180 mins by scintillation proximity assay. (In general: SPA uses beads or plates that emit light when radiolabelled molecules are held near them.)
Target sequence in this assay (Q8TEK3 whole entry, the tested form may be a part): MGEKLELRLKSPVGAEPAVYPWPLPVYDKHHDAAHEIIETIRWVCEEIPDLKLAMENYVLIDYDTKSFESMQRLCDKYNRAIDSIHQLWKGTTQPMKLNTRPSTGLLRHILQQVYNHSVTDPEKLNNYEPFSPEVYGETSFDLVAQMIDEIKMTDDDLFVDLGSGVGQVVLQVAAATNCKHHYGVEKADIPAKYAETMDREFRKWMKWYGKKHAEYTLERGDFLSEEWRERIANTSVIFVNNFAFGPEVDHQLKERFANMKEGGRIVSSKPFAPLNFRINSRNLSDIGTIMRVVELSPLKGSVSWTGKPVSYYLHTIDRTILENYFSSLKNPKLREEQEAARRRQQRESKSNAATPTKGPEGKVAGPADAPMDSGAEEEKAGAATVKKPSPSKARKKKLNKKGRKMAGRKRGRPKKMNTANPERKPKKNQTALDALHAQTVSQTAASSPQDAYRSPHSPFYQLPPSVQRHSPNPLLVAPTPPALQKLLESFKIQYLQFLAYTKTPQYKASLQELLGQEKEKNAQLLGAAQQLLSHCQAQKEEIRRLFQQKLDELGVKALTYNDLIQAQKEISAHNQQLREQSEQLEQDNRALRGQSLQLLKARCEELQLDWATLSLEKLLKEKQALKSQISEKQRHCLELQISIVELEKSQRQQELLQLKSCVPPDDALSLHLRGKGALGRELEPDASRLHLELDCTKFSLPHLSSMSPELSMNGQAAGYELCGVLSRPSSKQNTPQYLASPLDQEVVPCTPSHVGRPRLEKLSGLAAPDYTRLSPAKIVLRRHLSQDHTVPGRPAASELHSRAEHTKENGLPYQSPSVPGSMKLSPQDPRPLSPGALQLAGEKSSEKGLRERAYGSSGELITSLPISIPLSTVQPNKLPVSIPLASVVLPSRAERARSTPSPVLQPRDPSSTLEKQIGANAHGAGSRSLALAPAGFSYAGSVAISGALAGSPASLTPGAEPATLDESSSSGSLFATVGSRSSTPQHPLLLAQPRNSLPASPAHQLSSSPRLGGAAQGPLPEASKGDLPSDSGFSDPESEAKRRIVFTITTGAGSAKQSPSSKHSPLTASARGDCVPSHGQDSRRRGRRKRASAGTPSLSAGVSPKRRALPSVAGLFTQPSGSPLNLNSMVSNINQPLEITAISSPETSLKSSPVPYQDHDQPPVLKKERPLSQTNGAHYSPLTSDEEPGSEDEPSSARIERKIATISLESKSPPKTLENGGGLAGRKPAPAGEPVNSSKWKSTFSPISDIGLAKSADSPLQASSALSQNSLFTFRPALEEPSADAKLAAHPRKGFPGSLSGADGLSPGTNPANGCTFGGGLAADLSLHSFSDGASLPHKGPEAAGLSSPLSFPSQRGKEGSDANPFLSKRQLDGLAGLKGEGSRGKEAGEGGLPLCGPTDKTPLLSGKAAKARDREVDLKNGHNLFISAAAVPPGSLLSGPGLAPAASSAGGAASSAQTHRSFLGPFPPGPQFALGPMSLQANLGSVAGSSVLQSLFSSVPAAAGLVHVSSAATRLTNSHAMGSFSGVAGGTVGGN

The target of series [3] is T1, Histone-lysine N-methyltransferase, H3 lysine-79 specific. The series is described as follows: Inhibition of DOT1L in human HeLa cells assessed as reduction in H3K79 dimethylation measured after 72 hrs by ELISA. It is filed as cell-based. A general note: ELISA stands for enzyme-linked immunosorbent assay.
Target sequence in this assay (Q8TEK3 whole entry, looked up, the tested form may be a part): as the sequence (Q8TEK3 whole entry, the tested form may be a part) above
Series [4] shares this target. Put plainly: Inhibition of DOT1L in human MOLM13 cells assessed as reduction in HOXA9 gene expression incubated for 72 hrs by bright-glo luciferase reporter gene assay. It is filed as cell-based.
Target sequence in this assay (Q8TEK3 whole entry, looked up, the tested form may be a part): as the sequence (Q8TEK3 whole entry, the tested form may be a part) above
Series [5] shares this target. The series is described as follows: Inhibition of 0.5 nM DOT1L (2 to 416 residues) (unknown origin) using biotinylated nucleosome as substrate and [3H]SAM as co-factor preincubated for 30 mins followed by substrate and cofactor addition and measured after 90 mins by scintillation proximity assay.
Target sequence in this assay (Q8TEK3 whole entry, the tested form may be a part): as above
Series [6] in a line: Intrinsic clearance in rat liver microsomes. Particulars: read-out: CLH. Format: ADME, Microsome. A general note: Liver microsomes are vesicles of endoplasmic reticulum, rich in cytochrome P450 enzymes.
Series [7] is described as follows: Oral bioavailability in Sprague-Dawley Crl:CD(SD) rat at 3 mg/kg measured upto 24 hrs by LC-MS/MS analysis. It is filed as ADME, organism-based. Particulars: in vivo.
The nature of series [8]: Oral bioavailability in C57BL/6 mouse at 3 mg/kg measured upto 24 hrs by LC-MS/MS analysis. It is filed as ADME, organism-based. Particulars: in vivo.
Series [9] relates to MV4-11. Put plainly: Antitumor activity against human MV4-11 cells xenografted in C57BL/6 mouse assessed as tumor growth inhibition at 200 mg/kg, administered twice daily for 23 days. It is filed as functional, organism-based. In a few lines:
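Mice bearing subcutaneous MV4-11 xenografts were treated for 23 days at 200 mg/kg twice daily. Tumor growth inhibition was assessed against control.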

In series [10] the test system is Mus musculus. The series is described as follows: In vivo inhibition of DOT1L in C57BL/6 mouse xenografted with human MV4-11 cells assessed as reduction in HOXA9 gene expression at 200 mg/kg, administered twice daily for 23 days by qPCR analysis. Format: functional, organism-based.
The subject of series [11] is Mus musculus. The series is described as follows: In vivo inhibition of DOT1L in C57BL/6 mouse xenografted with human MV4-11 cells assessed as reduction in MEIS1 gene expression at 200 mg/kg, administered twice daily for 23 days by qPCR analysis. It is filed as functional, organism-based.
In series [12] the test system is Mus musculus. The series is described as follows: In vivo inhibition of DOT1L in C57BL/6 mouse xenografted with human MV4-11 cells assessed as reduction in H3K79 dimethylation at 200 mg/kg, administered twice daily for 23 days by ELISA relative to control. Particulars: 552 h. Format: functional.
The nature of series [13]: Lipophilicity, log D of the compound at pH 7.4. It is filed as physicochemical. Particulars: buffer.
The nature of series [14]: Drug uptake in C57BL/6 mouse at 50 mg/kg, sc administered twice daily for 7 days. It is filed as ADME, organism-based. Particulars: in vivo, 168 h.
Series [15] in a line: Toxicity in NOD-SCID mouse xenografted with human MV4-11 cells assessed as change in body weight at 75 mg/kg, sc administered qd for 20 days. Particulars: in vivo, 480 h.
Series [16] is described as follows: Toxicity in NOD-SCID mouse xenografted with human MV4-11 cells assessed as change in body weight at 75 mg/kg, sc administered bid for 20 days. Particulars: in vivo, 480 h.
For series [17], the system named is MV4-11. Put plainly: Antitumor activity against human MV4-11 cells xenografted in NOD-SCID mouse assessed as tumor growth inhibition at 75 mg/kg, sc qd administered for 20 days.
The subject of series [18] is MV4-11. The series is described as follows: Antitumor activity against human MV4-11 cells xenografted in NOD-SCID mouse assessed as tumor growth inhibition at 75 mg/kg, sc administered bid for 20 days. Particulars: MV4-11, sc, 480 h, read-out: TGI.
The test system of series [19] is Mus musculus. The series is described as follows: In vivo inhibition of DOT1L in NOD-SCID mouse xenografted with human MV4-11 cells assessed as reduction in H3K79 dimethylation at 75 mg/kg, sc administered bid for 20 days.
Series [20] deals with Mus musculus. The series is described as follows: In vivo inhibition of DOT1L in NOD-SCID mouse xenografted with human MV4-11 cells assessed as reduction in H3K79 dimethylation at 75 mg/kg, sc administered twice daily for 20 days.
Series [21] has as its system Mus musculus. Put plainly: In vivo inhibition of DOT1L in NOD-SCID mouse xenografted with human MV4-11 cells assessed as reduction in H3K79 dimethylation at 75 mg/kg, sc administered once daily for 20 days by ELISA.
The subject of series [22] is Mus musculus. The series is described as follows: In vivo inhibition of DOT1L in NOD-SCID mouse xenografted with human MV4-11 cells assessed as reduction in HOXA9 gene expression at 75 mg/kg, sc administered qd for 20 days by qPCR analysis. Particulars: MV4-11, sc, 480 h.
In series [23] the test system is Mus musculus. The series is described as follows: In vivo inhibition of DOT1L in NOD-SCID mouse xenografted with human MV4-11 cells assessed as reduction in MEIS1 gene expression at 75 mg/kg, sc administered qd for 20 days by qPCR analysis. Particulars: MV4-11, sc, 480 h.
Series [24] has as its system Mus musculus. The series is described as follows: In vivo inhibition of DOT1L in NOD-SCID mouse xenografted with human MV4-11 cells assessed as reduction in HOXA9 gene expression at 75 mg/kg, sc administered bid for 20 days by qPCR analysis. Particulars: MV4-11, sc, 480 h.
Series [25] deals with Mus musculus. The series is described as follows: In vivo inhibition of DOT1L in NOD-SCID mouse xenografted with human MV4-11 cells assessed as reduction in MEIS1 gene expression at 75 mg/kg, sc administered bid for 20 days by qPCR analysis. Particulars: MV4-11, sc, 480 h.
The nature of series [26]: Cmax in C57BL/6 mouse at 100 mg/kg, po administered as single dose. It is filed as ADME, organism-based. On the set-up: dose 100 mg/kg, route oral. Particulars: in vivo.
The nature of series [27]: AUC (0 to 12 hrs) in C57BL/6 mouse at 100 mg/kg, po administered as single dose. It is filed as ADME, organism-based. On the set-up: dose 100 mg/kg, time < 12 hr, route oral. Particulars: in vivo.
Series [28] in a line: Cmax in C57BL/6 mouse at 100 mg/kg, po bid for 20 days. Format: ADME, organism-based. On the set-up: dose 100 mg/kg, route oral. Particulars: in vivo.
Series [29] is described as follows: AUC (0 to 12 hrs) in C57BL/6 mouse at 100 mg/kg, po bid for 20 days. Also noted: dose 100 mg/kg, time < 12 hr, route oral. It is filed as ADME, organism-based. Particulars: in vivo.
The nature of series [30]: Induction of CYP3A4 in rat hepatocytes. It is filed as ADME, cell-based.
The target in series [31] is Cytochrome P450 3A4 (Homo sapiens, UniProt P08684). Put plainly: Induction of CYP3A4 in human hepatocytes. Format: ADME, cell-based.

The source of these data is ChEMBL document CHEMBL4406923, “New Potent DOT1L Inhibitors for in Vivo Evaluation in Mouse” (ACS Med Chem Lett, 2019).

Active and inactive are the calls of the source. The rule behind the calls is not given here.

Sequence of Cytochrome P450 3A4 (P08684 whole entry): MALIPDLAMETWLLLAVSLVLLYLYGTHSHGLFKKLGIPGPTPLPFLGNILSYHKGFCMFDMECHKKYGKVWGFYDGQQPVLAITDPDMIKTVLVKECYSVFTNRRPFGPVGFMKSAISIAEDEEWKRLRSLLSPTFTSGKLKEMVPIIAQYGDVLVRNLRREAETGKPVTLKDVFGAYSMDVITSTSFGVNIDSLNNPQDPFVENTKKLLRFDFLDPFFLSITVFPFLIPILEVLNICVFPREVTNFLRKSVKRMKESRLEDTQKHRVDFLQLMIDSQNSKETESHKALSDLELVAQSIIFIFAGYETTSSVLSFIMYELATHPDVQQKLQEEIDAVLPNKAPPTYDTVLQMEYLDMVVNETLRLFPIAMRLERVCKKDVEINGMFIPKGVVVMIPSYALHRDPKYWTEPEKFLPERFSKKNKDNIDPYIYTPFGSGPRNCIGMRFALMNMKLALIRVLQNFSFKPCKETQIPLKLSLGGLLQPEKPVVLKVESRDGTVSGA

As for `CC(C)N(C[C@H]1O[C@@H](n2cnc3c(N)ncnc32)[C@H](O)[C@@H]1O)[C@H]1C[C@@H](CCc2nc3cc(C(C)(C)C)ccc3[nH]2)C1`, the outcome in series [1] was inactive.
By IC50 is commonly meant the concentration that gives 50% inhibition. Regarding `COc1nc(Nc2cc(S(C)(=O)=O)ccc2N[C@@H](c2cccc3c2OC(F)(F)O3)c2ncccc2Cl)nc(OC)n1`, in series [2], 0.19 nM corresponded to half-maximal inhibition (IC50). Further, the ED50 in series [3] was 12 nM; in [4], 170 nM.
The compound `CS(=O)(=O)c1ccc(N[C@H](c2ccccn2)c2cccc(Cl)c2F)c(Nc2ncccn2)c1` gave a half-inhibitory concentration (IC50) in [5] of 97 nM. The microsomal CLint in [6] was 50 µL/min/mg.
Usually bioavailability stands for dose-corrected exposure relative to a reference, in per cent. High values mean much systemic uptake, low ones little systemic uptake. As for `CS(=O)(=O)c1ccc(N[C@H](c2ccccn2)c2cccc(Cl)c2F)c(Nc2nccc(C(N)=O)n2)c1`, the IC50 turned out to be 3.9 nM in series [5] and 2.1 nM in series [2]. Further, the ED50 is 300 nM in series [3] and 4500 nM in series [4]. Also, the bioavailability was 36% in series [7] and 26% in series [8]. Also, the TGI result in [9] is “inactive”. Also, the inhibition entry in [10] and in series [11] was “inactive” in each case. The inhibition in vivo at 200 mg/kg in series [12] amounted to 50%.
Take `CS(=O)(=O)c1ccc(N[C@@H](c2cccc(Cl)c2)c2ccccn2)c(Nc2ncccn2)c1`: the IC50 in series [5] was 270 nM. Moreover, the microsomal CLint in series [6] is 553 µL/min/mg.
A word on the logD: it is lipophilicity at a set pH, counting ionised and neutral species. Read a high logD as a more lipophilic compound. In the case of `COc1nc(N)nc(Nc2cc(S(N)(=O)=O)ccc2N[C@@H](c2cccc3c2OC(F)(F)O3)c2ncccc2Cl)n1`, inhibition in [2] was half-maximal at 0.17 nM (IC50). For the same compound, the ED50 in series [3] worked out at 2.9 nM; in [4], 30 nM. Moreover, the logD in series [13] is 3.5. Further, the Drug uptake result in series [14] is “Active”. In addition, the Activity result in [15] and in [16] was “Non-Toxic” in each case. Further, the TGI entry in [17] is “inactive”. Further, the inhibition in vivo at 75 mg/kg in [18] was 73%; in series [22], 25%; in [23], 53%; in series [24], 53%; in [25] it was 74%. Moreover, the inhibition entry in series [19], in series [20] and in [21] was “Active” throughout.
Turning to `CS(=O)(=O)c1ccc(N[C@@H](c2cccc(Cl)c2F)c2ncccc2F)c(Nc2ncccn2)c1`, half-maximal inhibition in series [5] (IC50) required 16 nM.
Regarding `CS(=O)(=O)c1ccc(N[C@H](c2cccc(Cl)c2)c2ccccn2)c(Nc2ncccn2)c1`, in series [5], the IC50 was 22800 nM.
The term Cmax denotes the maximum level reached in the sampled fluid or tissue. In general, AUC(0-t) refers to exposure summed from dosing to a finite time, without extrapolation to infinity. A lower AUC(0-t) goes with less exposure. For orientation: AUC means concentration integrated over time. The low end stands for less exposure, the high end for more exposure. Regarding `COc1nc(Nc2cc(S(C)(=O)=O)ccc2N[C@@H](c2cccc(Cl)c2F)c2ncccc2F)nc(OC)n1`, half-maximal inhibition in series [2] (IC50) was put at 0.59 nM. The ED50 in [3] came out at 43 nM. The Cmax in series [26] was determined as 24 µM; in [28], 12 µM. In series [27], this compound displayed an AUC(0-t) at 12 h of 216 µM·h. In addition, the AUC at 12 h in series [29] stood at 47 µM·h. Also, the outcome in series [30] and in series [31] was Active.
In turn, `NS(=O)(=O)c1ccc(NC(c2ccccc2)c2ccccc2)c([N+](=O)[O-])c1` had an IC50 in series [5] of 8500 nM.
Consider `CS(=O)(=O)c1ccc(NC(c2cccc(Cl)c2)c2ccccn2)c([N+](=O)[O-])c1` (racemic), for which the IC50 in series [5] was found to be 4600 nM.
